Test results: paper PMC6635418 (Current Drug Delivery, 2019)
Converted amounts (≈) assume the structure as drawn.

Tests used:
[1] = Pharmacokinetics of oral topotecan with or without chrysin formulations in rats; assay type: in vivo
Summary of the method: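 Male Sprague-Dawley rats (250-290 g), fasted 12 h, n=3 per group. Oral BCRP substrate (10 mg/kg in saline) given alone or with test compound, free or as solid dispersion (100 mg/kg equivalent in 0.5% methylcellulose/5% PEG). Femoral arterial plasma analysed by HPLC-fluorescence (ex 350/em 527 nm), 10-1000 ng/mL. Noncompartmental: trapezoidal AUC, observed Cmax/Tmax. ANOVA with Dunnett's test.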

[2] = Solubility study in distilled water; assay type: physicochemical
Summary of the method: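 Each formulation, equivalent to 1 mg test compound, stirred in 1 mL distilled water at 600 rpm for 24 h at room temperature. Centrifuged at 13,000 rpm for 10 min and filtered through 0.45 µm. Filtrate diluted in ethanol and quantified by C18 HPLC-UV at 267 nm against a 0.5-20 µg/mL calibration. n=3, mean±SD.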

[3] = system: breast cancer resistance protein (BCRP); conditions: read-out: IC50 against mitoxantrone efflux; BCRP inhibition; cited from earlier work
[4] = cited from earlier work
[5] = male, Sprague-Dawley, rat, plasma, po, 10 mg/kg

Compound: CC[C@@]1(O)C(=O)OCc2c1cc1n(c2=O)Cc2cc3c(CN(C)C)c(O)ccc3nc2-1 [Control (Topotecan Only), topotecan]
- AUC [1, 5]: 578 ± 37.2 ng·h/mL
- Cmax [1, 5]: 109 ± 44.5 ng/mL
- Tmax [1, 5]: 1.3 ± 0.66 h

Compound: O=c1cc(-c2ccccc2)oc2cc(O)cc(O)c12 [chrysin (untreated drug), 5,7-dihydroxyflavone]
- solubility at 24 h [2]: 3.04 ± 0.19 µg/mL (≈ 11.9 µM)
- effect on oral exposure of topotecan ([1]; rats, oral, versus topotecan only): no effect
- IC50 [3]: 390 ± 130 nM

Compound: CCCCCCCCCCCCOCCOCCOCCOCCO [Brij®L4, polyoxyethylene (4) lauryl ether]
- critical micelle concentration (CMC) [4]: 0.00097 %, w/v
